SIAE primary: inhibitors of human sialic acid acetylesterase SIAE; AID 1053197; Q9HAT2; SIAE FP-Rh probe binding, fluorescence polarization; hit rate 0.69% among 370,000; inhibition, % at 9.66 µM;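 active means inhibition above a cutoff: mean of compounds within the control limits plus 3 SD of those, cut at about 17% in these data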;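 further: 0% = plate median of compound wells and 100% = probe without SIAE protein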
Target sequence (Q9HAT2 whole entry, looked up): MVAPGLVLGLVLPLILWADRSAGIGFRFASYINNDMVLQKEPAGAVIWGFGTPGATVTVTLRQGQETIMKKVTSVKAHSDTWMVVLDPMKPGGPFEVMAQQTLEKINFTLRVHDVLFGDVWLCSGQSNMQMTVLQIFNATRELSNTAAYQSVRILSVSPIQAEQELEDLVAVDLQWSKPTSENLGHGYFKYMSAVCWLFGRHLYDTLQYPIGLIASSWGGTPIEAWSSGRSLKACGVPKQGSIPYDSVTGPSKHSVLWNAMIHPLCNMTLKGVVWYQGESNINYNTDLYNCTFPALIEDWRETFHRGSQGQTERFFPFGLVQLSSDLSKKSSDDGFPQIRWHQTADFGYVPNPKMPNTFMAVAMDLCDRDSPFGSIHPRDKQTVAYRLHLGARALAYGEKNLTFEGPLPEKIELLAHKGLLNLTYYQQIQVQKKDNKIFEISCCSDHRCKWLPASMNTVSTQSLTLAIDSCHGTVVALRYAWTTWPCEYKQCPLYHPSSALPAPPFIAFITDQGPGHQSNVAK
GSTO1 counter: GSTO1 inhibition, counter-screen for RBBP9 inhibitors | recombinant GSTO1, activity-based probe fluorescence polarization | inhibition, % at 5.96 µM | hit rate 1.1% among 300,000 | AID 1974;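 active means inhibition above the campaign mean inhibition plus 3 SD, cut at about 35% in these data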;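 further: 0% = GSTO1-1 with DMSO and 100% = wells lacking GSTO1-1 enzyme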
PAD4 FP inh: PAD4 (human) enzyme inhibition | recombinant PAD4, RCA probe fluorescence polarization | inhibition, % at 6.36 µM | hit rate 0.41% among 330,000 | AID 485272;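 active means percent inhibition above a cutoff equal to the mean of all tested compounds plus 3 SD, cut at about 15% in these data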;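 further: 0% = PAD4 with RCA probe and DMSO and 100% = probe without PAD4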
TDP2 absorb: blocks human TDP2 phosphodiesterase activity; O95551; recombinant TDP2, T5PNP hydrolysis, p-nitrophenol absorbance 415 nm; inhibition, % at 12.8 µM; hit rate 0.34% among 370,000;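 active means inhibition above the mean of all tested compounds plus 3 SD, set per campaign, cut at about 25% in these data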;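 further: 0% = DMSO with enzyme and 100% = buffer with substrate but no TDP2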
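System – recombinant human TDP2 · Amount – 120 nM TDP2 per well · Buffer or medium – Mg2+-containing Tris-HCl buffer, pH 7.5 · Reagent – T5PNP substrate, 5 mM · Dosing – 12.8 µM single point, 1% DMSO · Incubation – 2 h at 37 °C · Measured by – epi absorbance · Read-out basis – percent inhibition · Benchmarks – high control without enzyme, low control DMSO plus TDP2 · Repeats – singlicate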
TCR-CD3 inh: inhibitors of human TCR-CD3 interaction; TAMRA-labeled TCR probe fluorescence, biochemical; inhibition, % at 9.4 µM; hit rate 0.37% among 360,000; AID 651800; in the data active means inhibition above about 19%;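 further: recombinant mutant TCR 2C K166C tagged with TAMRA read by polarization; 0% = receptor in buffer alone and 100% = receptor with positive control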
Apaf1 inhib: inhibitors of human Apaf-1 apoptosome. inhibition, % at 20 µM. reconstituted apoptosome caspase-3 activity, DEVD-Rh110 fluorescence. AID 489030. hit rate 0.71% among 330,000. O14727; active means inhibition of at least 40% at 20 µM;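 further: plate controls were DMSO wells for no effect and DEVD-CHO caspase inhibitor wells for full effect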
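Medium: Hepes buffer, pH 7.5 / System: biochemical Apaf-1 apoptosome reconstitution / Measured by: Rh110 fluorescence, excitation 480 nm, emission 540 nm / Times: compound with Apaf-1, dATP, procaspase-3 30 min, then 50 min reaction, room temperature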
SIAE inh conf: human SIAE inhibition, confirmation. shares compounds with SIAE primary. SIAE FP-Rh activity-based probe, fluorescence polarization. inhibition, % at 9.66 µM. hit rate 13% among 2,300;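 active means mean inhibition of the replicates above the hit cutoff set in the primary screen, cut at about 17% in these data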;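 further: 0% = SIAE with DMSO and probe and 100% = probe without SIAE; inhibitors lower polarization as more probe stays unbound to SIAE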
Starred values were filed as active, the others as inactive; . = no result given. Compounds with a hit are over-represented: about 2.4% of the library has one in this group of screens.

SMILES	SIAE primary	GSTO1 counter	PAD4 FP inh	TDP2 absorb	TCR-CD3 inh	Apaf1 inhib	SIAE inh conf
CCCCNC(=S)NNC(=O)c1sccc1C	.	2	-1	.	.	6	.
C/C(=N/Nc1ccc([N+](=O)[O-])cc1)c1c[nH]c2ccccc12	34*	.	.	-7	-11	2	-6
CCOC(=O)c1sc(N=NC2=C(O)CCCC2=O)c(C(=O)OCC)c1C	22*	35	-4	3	4	26	0
COc1ccc(NC(=O)/C(C#N)=C/c2ccc3c(c2)n(C)c(=O)n3C)cc1	12	-2	-9	8	6	10	.
COc1ccc2[nH]c(C)c(CCNC(=S)Nc3cccc(C)c3C)c2c1	18*	-3	4	4	1	10	0
CC(=O)N1c2ccc(S(=O)(=O)N3CCCC3)cc2CC1C(=O)NCc1cccc(F)c1 (stereo not given)	5	4	-3	8	2	1	.
Cc1ccc(NC(=S)NC2CC3CCCC(C2)N3Cc2ccco2)cc1 (stereo not given)	26*	6	-1	-7	-4	3	3
COc1ccc(NS(=O)(=O)c2ccc(C)c(C(=O)N(C)Cc3ccc(C)cc3)c2)cc1	5	3	3	-7	5	33	.
COc1ccc(C(=O)CSc2nnc(-c3ccco3)c(-c3ccco3)n2)cc1	19*	.	.	11	16	.	7
CC(=O)c1ccc(NC(=S)N2CCN(c3cccc(Cl)c3)CC2)cc1	-5	-4	-5	-5	-1	-2	.
COc1ccc(NC(=O)N(C)C[C@H]2OCCCC[C@H](C)Oc3ccc(NC(=O)Nc4ccc5c(c4)OCO5)cc3C(=O)N([C@@H](C)CO)C[C@@H]2C)cc1	23*	.	.	-3	1	.	6
Nc1nnc(CC(=O)N/N=C\c2ccc(-c3cccc(Cl)c3)o2)s1	-5	11	-3	11	-1	-1	.
COc1cc2ccccc2cc1C(=O)N1CCCC1	22*	3	-5	-8	-3	-1	-6
Nc1nc2c(ncn2[C@@H]2O[C@H](C(=O)NC3CCCCC3)[C@@H](O)[C@H]2O)c(=O)[nH]1	49*	.	.	-10	-3	.	43*
O=c1cc(CN2CCN(c3ccccc3)CC2)nc2scc(-c3ccccc3)n12	8	1	-2	-8	1	13	.
COc1ccc(Nc2nc(-c3cccc(OC)c3O)nc3ccccc23)cc1	18*	.	.	-5	-3	14	-29
CC1=C(C(=O)N2CCOCC2)CC(CC(=O)NC2CCCC2)C(=O)N1Cc1ccc(F)cc1 (stereo not given)	4	.	.	1	6	.	.
O=C(NNS(=O)(=O)c1ccc([N+](=O)[O-])cc1)c1ccc2ccccc2c1O	19*	.	.	10	-7	1	2
CN(C)/C=C(\C(=O)c1ccc(Cl)cc1)c1nnnn1-c1ccc(Cl)cc1	18*	-25	-3	6	-2	8	-5
O=C(N/N=C/C1CC=CCC1)c1cc2ccccc2cc1O (stereo not given)	19*	-4	-4	2	1	8	8
CC(C)Nc1nnc(SCC(=O)Nc2ccc3c(c2)C(=O)c2ccccc2C3=O)s1	27*	3	-6	3	7	.	-11
Cc1ccc2[nH]c(C)c(CCNC(=O)C3CCCCC3C(=O)OCC(F)(F)F)c2c1 (stereo not given)	-1	2	2	-2	-7	6	.
O=c1[nH][nH]cc1C=Nc1ccccc1O	-2	31	-3	4	0	-4	.
Cc1cccc(NC(=O)N2CCCC2C(=O)NCc2ccccc2)c1 (stereo not given)	-3	6	2	7	5	8	.
CC(C)(C)c1ccc(C(=O)NCC(=O)N2CCCCCC2)cc1	21*	-4	1	-1	1	2	-2
CCCCN(CC)CCCNC(=O)c1cn(C)c(=O)c2c1c1ccccc1n2C	19*	1	4	-11	-4	5	-3
CCCNS(=O)(=O)c1ccc(OCC(=O)N2CCc3ccccc3C2)c(C)c1	9	-1	3	0	4	5	.
Nn1c(SCC(=O)N2CCCC2)nnc1-c1cccs1	17*	.	.	-15	1	.	-1

High-throughput results: PubChem BioAssay, several laboratories
